The values that follow come from ChEMBL document CHEMBL2016576, “Design, synthesis and structure-activity-relationship of 1,5-tetrahydronaphthyridines as CETP inhibitors” (Bioorg Med Chem Lett, 2012).

Data set [1] in a line: Clearance in cynomolgus monkey at 1 mg/kg, iv and 3 mg/kg, po after 72 hrs. To be noted: in vivo. Type of data set: ADME, organism-based, Macaca fascicularis.
A short description of data set [2]: Clearance in Sprague-Dawley rat at 1 mg/kg, iv and 3 mg/kg, po after 72 hrs. Format: ADME, organism-based. To be noted: in vivo.
The target in data set [3] is T1, Cholesteryl ester transfer protein (Homo sapiens, UniProt P11597).
T1 sequence (P11597 whole entry): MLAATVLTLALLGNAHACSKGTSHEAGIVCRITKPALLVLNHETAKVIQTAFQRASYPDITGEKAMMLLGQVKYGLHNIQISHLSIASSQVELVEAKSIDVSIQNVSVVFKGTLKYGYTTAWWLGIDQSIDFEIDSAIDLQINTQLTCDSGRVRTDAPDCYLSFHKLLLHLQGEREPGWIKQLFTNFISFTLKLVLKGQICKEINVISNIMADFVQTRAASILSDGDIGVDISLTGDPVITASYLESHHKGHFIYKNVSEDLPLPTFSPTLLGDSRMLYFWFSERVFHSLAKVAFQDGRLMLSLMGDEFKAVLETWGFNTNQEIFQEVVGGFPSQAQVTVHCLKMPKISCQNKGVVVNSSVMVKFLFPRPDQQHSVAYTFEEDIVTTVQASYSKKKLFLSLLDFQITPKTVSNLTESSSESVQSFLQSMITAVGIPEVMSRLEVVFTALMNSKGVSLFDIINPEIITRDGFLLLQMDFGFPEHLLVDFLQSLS
The data set can be described thus: Inhibition of CETP in human plasma assessed as reduction in fluorescent intensity by fluorescence analysis.

The nature of data set [4]: Clearance in beagle dog at 1 mg/kg, iv and 3 mg/kg, po after 72 hrs. To be noted: in vivo. Format: ADME, organism-based, Canis lupus familiaris.
Data set [5] in a line: Oral bioavailability in Sprague-Dawley rat at 3 mg/kg after 72 hrs. Type of data set: ADME, organism-based. To be noted: in vivo.
Data set [6] can be described thus: Oral bioavailability in cynomolgus monkey at 3 mg/kg after 72 hrs. Format: ADME, organism-based, Macaca fascicularis. The settings on record: in vivo.
Data set [7] in a line: Oral bioavailability in beagle dog at 3 mg/kg after 72 hrs. The settings on record: in vivo. Type of data set: ADME, organism-based, Canis lupus familiaris.
Data set [8] concerns Mus musculus. The data set can be described thus: Ex-vivo inhibition of CETP activity in transgenic mouse harboring human CETP/human ApoA1 gene at 30 mg/kg, po measured after 8 hrs. Format: functional. A digest of the protocol:
(§1)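 Male hCETP/hApoA1 heterozygous dual transgenic mice given 30 mg/Kg orally in corn oil (79.5%)/oleic acid (20%)/labrafil (0.5%); blood taken over an 8 h time course; serum tested ex vivo for CETP activity and in vivo serum HDL-c measured.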

For data set [9], the system named is Mus musculus. The data set can be described thus: Increase in HDL-cholesterol level in transgenic mouse harboring human CETP/human ApoA1 gene at 30 mg/kg, po measured after 8 hrs. Type of data set: functional. A digest of the protocol: as §1
Data set [10] deals with cortisol synthase mRNA. The data set can be described thus: Induction of cortisol synthase mRNA level in human NCI-H295 cells by in vitro branched DNA method relative to control. To be noted: read-out: FC. Type of data set: cell-based. In short, it runs like this: (§2)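 Human adrenal H295 cells were assayed in vitro. CYP11B2 (aldosterone synthase) and CYP11B1 (cortisol synthase) mRNA were quantified by branched DNA, and induction was expressed relative to untreated control.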

The subject of data set [11] is aldosterone synthase mRNA. The data set can be described thus: Induction of aldosterone synthase mRNA level in human NCI-H295 cells by in vitro branched DNA method relative to control. The settings on record: read-out: FC. Type of data set: cell-based. A digest of the protocol:
as §2

Data set [12] in a line: Induction of cortisol synthase mRNA level in human NCI-H295 cells by in vitro branched DNA method. Format: cell-based.

Broadly, the IC50 is the concentration that gives 50% inhibition. Broadly, the bioavailability is the share of a dose that reaches the circulation, judged against a reference dose that is usually intravenous. A word on the inhibition in vivo: it is the relative decrease from the control value, in per cent. With `CC[C@@H]1C[C@H](N(Cc2cc(C(F)(F)F)cc(C(F)(F)F)c2)c2nnn(C)n2)c2nc(C(F)(F)F)ccc2N1C(=O)OC(C)C`, the clearance amounted to 0.7 mL/min/kg in data set [1], 5.5 mL/min/kg in data set [2] and 1.5 mL/min/kg in data set [4]. In addition, the IC50 in [3] was 23 nM. Besides, the bioavailability in data set [5] is 31%; in data set [6] it was 18%; in [7] it was 49%. The inhibition in vivo at 30 mg/kg in data set [8] was 91.6%. This compound displayed an Activity in [9] of 134%. Moreover, the fold induction in data set [10] and in data set [11] was 10 each time.
For `CCOC(=O)N1c2ccc(C(F)(F)F)cc2[C@@H](N(Cc2cc(C(F)(F)F)cc(C(F)(F)F)c2)C(=O)OC)C[C@H]1CC` [TORCETRAPIB], in data set [12], the Activity entry is reported as “Toxic”.
For the compound `CC[C@@H]1C[C@H](N(Cc2cc(C(F)(F)F)cc(C(F)(F)F)c2)c2nnn(C)n2)c2nc(C)ccc2N1C(=O)OC(C)C`, the clearance in [1] worked out at 2.2 mL/min/kg; in data set [2] it was 16.4 mL/min/kg. Moreover, in data set [3], the IC50 came out at 22 nM. The bioavailability was 18% in data set [5] and 32% in data set [6]. Further, the inhibition in vivo at 30 mg/kg in data set [8] worked out at 105%. Besides, the Activity in data set [9] stood at 147.8%.
As for `CC[C@@H]1C[C@H](N(Cc2cc(C(F)(F)F)cc(C(F)(F)F)c2)c2nnn(C)n2)c2nc(C(F)(F)F)ccc2N1C(=O)OC1CCN(C)CC1`, the half-inhibitory concentration (IC50) in data set [3] was 72 nM.
